# Test results as given in ChEMBL document CHEMBL5126501, “Therapeutic potential for coxibs-nitric oxide releasing hybrids in cystic fibrosis” (Eur J Med Chem, 2021).
# Legend:
# [1] = molecular target: T1, Prostaglandin G/H synthase 2 (Homo sapiens) (UniProt P35354); assay: Inhibition of human recombinant COX-2 assessed as […] production at 10 uM using arachidonic acid as substrate preincubated for 10 mins followed by substrate addition and measured after 2 mins by enzyme immunoassay relative to control; conditions: time 12.0 min
# T1 sequence (whole entry): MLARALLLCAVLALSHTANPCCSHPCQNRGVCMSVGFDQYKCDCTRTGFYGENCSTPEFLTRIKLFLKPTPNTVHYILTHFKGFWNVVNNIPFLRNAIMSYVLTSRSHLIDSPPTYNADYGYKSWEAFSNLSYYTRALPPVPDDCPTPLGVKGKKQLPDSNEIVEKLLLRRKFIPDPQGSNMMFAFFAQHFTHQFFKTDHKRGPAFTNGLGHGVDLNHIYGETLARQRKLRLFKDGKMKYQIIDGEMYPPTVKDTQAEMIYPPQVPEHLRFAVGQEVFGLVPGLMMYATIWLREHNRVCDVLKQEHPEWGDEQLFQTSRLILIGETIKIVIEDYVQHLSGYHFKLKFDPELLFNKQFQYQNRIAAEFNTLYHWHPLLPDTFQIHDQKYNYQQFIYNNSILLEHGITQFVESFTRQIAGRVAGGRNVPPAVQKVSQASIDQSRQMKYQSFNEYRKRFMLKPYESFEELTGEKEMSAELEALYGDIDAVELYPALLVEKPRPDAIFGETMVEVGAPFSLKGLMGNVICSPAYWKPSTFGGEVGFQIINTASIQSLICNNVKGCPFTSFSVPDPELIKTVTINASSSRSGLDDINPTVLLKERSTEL
# Method in brief: (§1)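 PGE2 production was measured with test compound and compared with control samples to give % inhibition. Values are means of n = 3 experiments. IC50 was obtained by fitting a sigmoidal dose–response equation with variable slope.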
# [2] = molecular target: T2, Prostaglandin G/H synthase 1 (Ovis aries, UniProt P05979); assay: Inhibition of ovine COX-1 assessed as […] production using arachidonic acid as substrate preincubated for 10 mins followed by substrate addition and measured after 2 mins by enzyme immunoassay; method in brief: as §1
# T2 sequence (P05979 whole entry): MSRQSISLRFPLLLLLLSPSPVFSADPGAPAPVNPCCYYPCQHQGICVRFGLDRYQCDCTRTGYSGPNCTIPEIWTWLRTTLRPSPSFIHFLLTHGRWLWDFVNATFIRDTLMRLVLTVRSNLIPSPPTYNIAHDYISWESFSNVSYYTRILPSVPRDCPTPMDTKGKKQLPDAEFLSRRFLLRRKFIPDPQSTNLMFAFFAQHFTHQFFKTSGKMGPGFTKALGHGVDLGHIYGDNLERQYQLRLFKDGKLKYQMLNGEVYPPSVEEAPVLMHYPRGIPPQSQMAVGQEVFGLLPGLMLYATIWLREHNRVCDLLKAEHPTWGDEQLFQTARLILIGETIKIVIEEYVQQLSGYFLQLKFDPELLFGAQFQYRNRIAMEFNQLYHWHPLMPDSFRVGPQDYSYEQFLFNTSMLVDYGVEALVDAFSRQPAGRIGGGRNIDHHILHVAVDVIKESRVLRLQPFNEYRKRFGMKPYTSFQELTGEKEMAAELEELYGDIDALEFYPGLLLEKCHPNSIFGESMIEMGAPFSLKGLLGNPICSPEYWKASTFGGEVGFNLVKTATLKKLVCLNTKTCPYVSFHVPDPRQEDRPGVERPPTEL
# [3] = system: Aorta; assay: Vasorelaxant activity in KCl induced normotensive Wistar rat endothelium-denuded aortic rings contraction assessed as maximal vasorelaxing response at 10 uM relative to control; type: functional
# Method in brief: (§2)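 Rat aortic rings were precontracted with KCl. Vasorelaxing efficacy (Emax) is the % reversal of the KCl-induced vasoconstriction. Potency is pIC50, the −log of the molar concentration giving 50% of Emax. ODQ was used to check for NO dependence.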
# [4] = system: Aorta; assay: Vasorelaxant activity in KCl induced normotensive Wistar rat endothelium-denuded aortic rings contraction assessed as decrease in contractile tone; type: functional, tissue-based; method in brief: as §2
# [5] = system: Mus musculus; assay: Analgesic activity against acetic acid induced mouse model assessed as number of writhes at 10 mg/kg, po measured after 30 mins by abdominal constriction test; type: functional; conditions: 0.5 h
# Method in brief: (§3)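 Mice were dosed orally, with carboxymethylcellulose (CMC) as vehicle, 30 min before an acetic acid (0.6%) challenge. Abdominal constrictions (writhes) were counted. Values are means of at least seven mice, and percent writhing reduction is relative to vehicle-treated mice. Statistics were P<0.05 and P<0.01 versus vehicle.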
# [6] = system: Mus musculus; assay: Analgesic activity against acetic acid induced mouse model assessed as number of writhes at 1 mg/kg, po measured after 30 mins by abdominal constriction test; type: functional; conditions: 0.5 h; method in brief: as §3
# [7] = system: Mus musculus; assay: Analgesic activity against acetic acid induced mouse model assessed as number of writhes at 3 mg/kg, po measured after 30 mins by abdominal constriction test; type: functional; conditions: 0.5 h; method in brief: as §3
# [8] = system: Mus musculus; assay: Analgesic activity against acetic acid induced mouse model assessed as reduction in writhing at 10 mg/kg, po by abdominal constriction test; type: functional; set-up: scale not given: the % may be the effect or the level left; method in brief: as §3
# [9] = system: Mus musculus; assay: Analgesic activity against acetic acid induced mouse model assessed as reduction in writhing at 1 mg/kg, po by abdominal constriction test; type: functional; set-up: scale not given: the % may be the effect or the level left; method in brief: as §3
# [10] = system: Mus musculus; assay: Analgesic activity against acetic acid induced mouse model assessed as reduction in writhing at 3 mg/kg, po by abdominal constriction test; type: functional; set-up: scale not given: the % may be the effect or the level left; method in brief: as §3
# [11] = system: Mus musculus; assay: Analgesic activity against acetic acid induced mouse model assessed as number of writhes at 5 mg/kg, po measured after 30 mins by abdominal constriction test; type: functional; conditions: 0.5 h
# [12] = system: Mus musculus; assay: Analgesic activity against acetic acid induced mouse model assessed as number of writhes at 20 mg/kg, po measured after 30 mins by abdominal constriction test; type: functional; conditions: 0.5 h; method in brief: as §3
# [13] = system: Mus musculus; assay: Analgesic activity against acetic acid induced mouse model assessed as number of writhes at 40 mg/kg, po measured after 30 mins by abdominal constriction test; type: functional; conditions: 0.5 h; method in brief: as §3
# [14] = system: Mus musculus; assay: Analgesic activity against acetic acid induced mouse model assessed as reduction in writhing at 5 mg/kg, po by abdominal constriction test; type: functional; set-up: scale not given: the % may be the effect or the level left
# [15] = system: Mus musculus; assay: Analgesic activity against acetic acid induced mouse model assessed as reduction in writhing at 20 mg/kg, po by abdominal constriction test; type: functional; set-up: scale not given: the % may be the effect or the level left; method in brief: as §3
# [16] = system: Mus musculus; assay: Analgesic activity against acetic acid induced mouse model assessed as reduction in writhing at 40 mg/kg, po by abdominal constriction test; type: functional; set-up: scale not given: the % may be the effect or the level left; method in brief: as §3
# [17] = system: Liver; assay: NO releasing activity in rat liver homogenate assessed as nitrite formation measured after 120 mins; type: ADME, tissue-based; conditions: tissue homogenate, 2 h
# Method in brief: (§4)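 Compounds were incubated in rat liver homogenate. Inorganic nitrite and nitrate, the stable NO metabolites, were quantified over time, with the reading taken at 120 min of incubation.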
# [18] = system: Liver; assay: NO releasing activity in rat liver homogenate assessed as nitrate formation measured after 120 mins; type: ADME, tissue-based; conditions: tissue homogenate, 2 h; method in brief: as §4
Compound,inhibition [1] [%],IC50 [2] [µM],IC50 [4] [µM],Emax at 10 µM [3] [%],Activity [5],Activity [8] [%],also measured
Cc1c(CC(=O)NCCO)cc(-c2ccc(S(N)(=O)=O)cc2)n1-c1ccc(F)cc1,18,,,,,,
Cc1c(CC(=O)NCCO)cc(-c2ccc(S(N)(=O)=O)cc2)n1-c1cccc(F)c1,15,,,,,,
COc1ccc2cc([C@H](C)C(=O)OCCCCO[N+](=O)[O-])ccc2c1 [NAPROXCINOD],,,,,,,Activity [17]: 28 µM; Activity [18]: 340.1 µM

# Continued, in another order:
inhibition [1] [%],IC50 [2] [µM],IC50 [4] [µM],Compound,Emax at 10 µM [3] [%],Activity [5],Activity [8] [%],also measured
45,> 10,3.24,Cc1c(CC(=O)NCCO[N+](=O)[O-])cc(-c2ccc(S(N)(=O)=O)cc2)n1-c1cccc(F)c1,67.5,16.7,50.3,Activity [6]: 21.8; Activity [7]: 19.4; Activity [9]: 35.1%; Activity [10]: 42.3%
16,> 10,1.51,Cc1c(CC(=O)NCCO[N+](=O)[O-])cc(-c2ccc(S(N)(=O)=O)cc2)n1-c1ccc(F)cc1,74.9,18.5,44.9,Activity [11]: 26.7; Activity [12]: 15.8; Activity [13]: 16.7; Activity [14]: 20.5%; Activity [15]: 53%; Activity [16]: 50.3%
